# Kir21 inh: blocks the mouse Kir2.1 inward-rectifier potassium channel | P35561 | AID 1672 | HEK293-Kir2.1, FluxOR thallium flux fluorescence; hits give low values | B-score at 10 µM | hit rate 0.85% among 310,000;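 active = fluorescence ratio B-score at or below minus 3 SD of library scores, with starting-brightness B-score within 2 SD, cut at about -4.2 in these data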;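 note: channel flux triggered by added potassium and thallium sulfate stimulus; B-score of peak minus minimum fluorescence over baseline after thallium stimulus; more negative B-score means stronger Kir2.1 block with less thallium influx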
# KCNQ1 act: potentiates or activates the human KCNQ1 potassium channel; P51787; CHO-K1 KCNQ1, thallium flux FluxOR fluorescence; hits give high values; B-score at 10 µM; hit rate 0.35% among 310,000; AID 2648;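 active = fluorescence ratio B-score, a plate-corrected score, at least three library SD, with initial intensity B-score within 5 SD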
#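 Test system: CHO-K1 cells stably expressing KCNQ1 / Medium: assay buffer / Also added: depolarizing K+/Tl+ stimulus, K2SO4 and Tl2SO4 each 12.5 mM in 5x stock / Incubation: 90 min dye loading and 20 min compound exposure, both at room temperature / Signal: thallium influx via FluxOR fluorescence, kinetic imaging / Evaluation: B score of baseline-normalized fluorescence ratio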
# KCNK3 block: human KCNK3 channel inhibition, primary screen. O14649. CHO-KCNK3 thallium flux, FluxOR fluorescence; hits give low values. B-score at 10 µM. hit rate 0.84% among 340,000. AID 602410;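 active = B-score under library mean minus 4 SD, starting fluorescence ratio at most library mean plus 5 SD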;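 note: more negative B-score means stronger inhibition of thallium flux through KCNK3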
# KCNQ1 block: inhibitors of human KCNQ1 potassium channel; CHO-K1 KCNQ1, FluxOR thallium flux fluorescence; hits give high values; hit rate 1.3% among 310,000; P51787; B-score at 10 µM;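 active = compounds whose thallium flux B-score, printed positive for inhibition, exceeds three library SD while starting fluorescence stays within three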;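 note: channel opened by potassium depolarization with thallium stimulus after 20 min compound exposure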
# KCNK9 block: human KCNK9 channel inhibition. Q9NPC2. HEK293 KCNK9, FluxOR thallium flux fluorescence; hits give low values. B-score at 10 µM. hit rate 1.2% among 310,000. AID 488922;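 active = ratio B-score over 3 SD below the library mean, with starting fluorescence within 5 SD of its mean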;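 note: negative B-score means less thallium flux so channel inhibition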
# hERG rescue: shields human hERG channel from block by proarrhythmic agents. Q12809. CHO-hERG, FluxOR thallium flux, dofetilide IC70 present. activation (rescue from dofetilide block), less the hit threshold, % at 10 µM. hit rate 0.51% among 310,000;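 active = activation above the mean of controls blocked by dofetilide plus 5 SD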;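 note: thallium influx through hERG after potassium depolarization seen as dye fluorescence rise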
# Target sequence (Q12809 whole entry, looked up): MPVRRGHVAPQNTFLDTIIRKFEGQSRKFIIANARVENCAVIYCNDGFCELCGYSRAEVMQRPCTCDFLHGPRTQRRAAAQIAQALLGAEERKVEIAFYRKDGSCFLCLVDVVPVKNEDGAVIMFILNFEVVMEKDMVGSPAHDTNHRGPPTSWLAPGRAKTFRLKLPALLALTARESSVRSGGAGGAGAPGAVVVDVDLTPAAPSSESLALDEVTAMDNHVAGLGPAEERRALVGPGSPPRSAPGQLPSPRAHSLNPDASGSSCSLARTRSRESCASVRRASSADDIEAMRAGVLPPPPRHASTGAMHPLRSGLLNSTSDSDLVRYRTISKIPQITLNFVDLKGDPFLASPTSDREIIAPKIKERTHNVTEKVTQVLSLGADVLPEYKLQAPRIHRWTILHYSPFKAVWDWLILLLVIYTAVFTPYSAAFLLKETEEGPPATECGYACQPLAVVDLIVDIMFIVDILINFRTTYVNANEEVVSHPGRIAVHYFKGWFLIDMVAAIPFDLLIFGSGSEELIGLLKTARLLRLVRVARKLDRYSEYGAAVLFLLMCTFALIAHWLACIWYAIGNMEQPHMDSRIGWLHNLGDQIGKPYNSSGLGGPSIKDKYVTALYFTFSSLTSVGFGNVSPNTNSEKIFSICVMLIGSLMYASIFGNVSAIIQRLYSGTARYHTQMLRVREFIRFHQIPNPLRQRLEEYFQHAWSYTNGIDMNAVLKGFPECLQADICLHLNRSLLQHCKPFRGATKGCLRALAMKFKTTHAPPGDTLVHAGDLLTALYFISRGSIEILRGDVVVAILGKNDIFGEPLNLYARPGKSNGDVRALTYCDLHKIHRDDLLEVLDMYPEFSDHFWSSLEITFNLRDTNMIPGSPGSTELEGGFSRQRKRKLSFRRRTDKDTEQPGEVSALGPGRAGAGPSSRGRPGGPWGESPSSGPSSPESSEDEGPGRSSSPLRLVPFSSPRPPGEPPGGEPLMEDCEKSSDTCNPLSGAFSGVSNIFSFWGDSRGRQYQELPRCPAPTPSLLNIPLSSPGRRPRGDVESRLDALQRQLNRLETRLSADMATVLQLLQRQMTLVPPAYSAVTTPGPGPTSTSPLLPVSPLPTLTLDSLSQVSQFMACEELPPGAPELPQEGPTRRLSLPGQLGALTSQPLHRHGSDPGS
# Active calls of the source: *; i = inactive; / = not tested or not shown. This is a sample that favours compounds with a hit; in the whole collection about 3.7% have one here.
SMILES,Kir21 inh,KCNQ1 act,KCNK3 block,KCNQ1 block,KCNK9 block,hERG rescue
Cc1ccc(Sc2ccc(C(=O)N3CCOCC3)cc2[N+](=O)[O-])cc1,0.79,i,i,i,i,-5
COc1ccc(OCCOCCN2CCN(C)CC2)cc1,0.72,i,i,i,i,-2
CCOc1ccc(-c2cc(C(=O)OC)[nH]n2)cc1,0.34,i,i,i,i,9.4*
O=C(COc1ccccc1C(=O)Nc1ccccc1)NCCc1ccccc1,-0.58,i,i,i,i,-9
CC(NC(=O)c1cccc(Cn2cc([N+](=O)[O-])cn2)c1)c1ccc(C(C)(C)C)cc1 (centres undefined),0.96,i,i,i,-7.6*,-4
Cc1csc(C(C#N)C(=O)c2cc3ccccc3o2)n1 (centres undefined),0.47,i,i,i,i,2
C/C(=N\NC(=O)c1nnn(-c2nonc2N)c1CN(C)c1ccccc1)c1ccccn1,-0.06,i,i,i,-7.6*,-10
Cc1cc(OCC(=O)N(C)Cc2ccccc2)ccc1Cl,0.09,i,i,i,i,-6
Clc1ccc2c(c1)C(N1CCNCC1)Cc1ccccc1S2 (centres undefined),-14*,i,i,6*,i,-23
COc1ccc2nc(SCCOC(=O)Nc3ccc(Cl)cc3)nc(C)c2c1,-5.7*,i,i,i,i,-13
Cn1cccc1C(=O)NC(=O)COC(=O)c1ccc(O)cc1,0.63,i,i,i,i,-11
CCN(CC)c1nc2ccccc2nc1C(C#N)C(=O)NCCCOC (centres undefined),0.4,i,i,i,i,-4
O=C(Nc1ccc(Br)cn1)c1cccc2ccccc12,2.5,i,i,i,i,-4
N#CC1=C(SCc2ccccc2)NC(=O)CC1c1ccco1 (centres undefined),-9.1*,i,i,i,i,-11
CCOC(=O)C1CCCN(CC(=O)c2c[nH]c3ccc(C)cc23)C1 (centres undefined),-2.6,i,/,i,i,-2
CC(Nc1nc(-c2ccccc2F)nc2ccccc12)c1ccccc1 (centres undefined),-0.54,i,i,i,-7.5*,-8
N=c1c2c(-c3ccccc3)c(-c3ccccc3)n(Cc3ccco3)c2ncn1CCCO,-5.5*,i,i,i,i,-16
CN1CCN(C(=O)CN(C)S(=O)(=O)c2ccc(F)cc2)CC1,0.85,i,i,i,i,-7
COc1ccc(/C=C/c2c(-c3ccc(OC)cc3)oc3ccc(-c4ccc(OC)cc4)cc23)cc1,0.8,i,i,i,i,-4
O=C(c1ccc(Cl)cc1)C1CCCN(Cc2cccn2-c2cccnc2)C1 (centres undefined),-2.8,i,i,i,i,-8
O=C(Nc1cccnc1Cl)c1cccnc1Cl,-0.15,i,i,i,i,-2
O=C(CSc1ncnc2c1nnn2Cc1ccccc1)NC1CCCCC1,-0.29,i,i,i,i,-10
CN(C)S(=O)(=O)c1cccc(NC(=O)Cc2ccc(Cl)cc2)c1,-1.4,i,i,i,i,-1
O=C(COc1ccccc1Cl)Nc1ccc(CN2CCCCC2)cc1,-0.95,i,i,i,i,-16
Cc1ccc2[nH]c(=O)c(CN(CCc3ccccc3)C(c3nnnn3Cc3ccco3)C(C)C)cc2c1 (centres undefined),0.52,i,-8.9*,i,i,-5
COc1ccc(OC(C)C(=O)N2CCCc3ccccc32)cc1 (centres undefined),-4.8*,i,i,i,i,-5
O=C(O)CC(NC(=O)C1CCCCC1)c1cc([N+](=O)[O-])ccc1Cl (centres undefined),0.31,i,i,12*,i,-17
CC(=O)Oc1ccc2c(c1)O/C(=C\c1ccncc1)C2=O,-8.9,i,i,9*,i,-27
O=C1C=CC(=O)c2c(O)c(N3CCN(CCOCCO)CC3)c(Br)c(O)c21,/,/,-11*,/,/,/
COCCn1c(C)cc(/C=C(\C#N)C(=O)OCC(=O)Nc2ccc(S(N)(=O)=O)cc2)c1C,/,/,i,/,/,/

# Bioassay records deposited in PubChem BioAssay by Johns Hopkins Ion Channel Center.
